# Reference: ChEMBL document CHEMBL5058577, “EUbOPEN Chemogenomics Library 2 (Multiplex)” (2022)
# System: HEK-293T
# Assay: Multiplex assay against HEK293T
# Assay type: toxicity, cell-based
# Settings: human
# Procedure, shortened: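 Tubulin, mitochondrial-mass and membrane-permeability phenotypes are per cents of healthy-nucleus cells. Cells were gated by CellPathfinder machine learning into Hoechst high-intensity objects or normal cells, normal cells into healthy, pyknosed or fragmented nuclei, and pyknosed cells into mitotic or apoptotic. Before that, live cells stained at seeding with Hoechst33342, BioTracker Green Microtubule Cytoskeleton Dye, MitoTracker Red and Annexin V Alexa Fluor 680 were imaged on a CQ1 microscope at 37°C and 5% CO2 after compound addition.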
# [1] = 12 h, 1 µM, compound concentration 1 uM, replicate 1
# [2] = 12 h, 1 µM, compound concentration 1 uM, replicate 2
# [3] = 12 h, 10 µM, compound concentration 10 uM, replicate 1
# [4] = 12 h, 10 µM, compound concentration 10 uM, replicate 2
# [5] = 24 h, 1 µM, compound concentration 1 uM, replicate 1
# [6] = 24 h, 1 µM, compound concentration 1 uM, replicate 2
# [7] = 24 h, 10 µM, compound concentration 10 uM, replicate 1
# [8] = 24 h, 10 µM, compound concentration 10 uM, replicate 2
# [9] = 48 h, 1 µM, compound concentration 1 uM, replicate 1
# [10] = 48 h, 1 µM, compound concentration 1 uM, replicate 2
# [11] = 48 h, 10 µM, compound concentration 10 uM, replicate 1
# [12] = 48 h, 10 µM, compound concentration 10 uM, replicate 2
smiles,measurement,setting,value
CCc1nn2c(C)cc(C)nc2c1Cc1ccc(-c2nnc(C3CCNCC3)o2)cc1,Population Apoptotic (%),[1],35%
same,Population Fragmented Nuclei (%),[1],9%
same,Population Healthy Nuclei (%),[1],80%
same,Population Hoechst High Intensity Objects (%),[1],7%
same,Population Membrane Permeable-Phenotype (%),[1],0%
same,Population Mitochondria Different-Phenotype (%),[1],54%
same,Population Mitotic Cells (%),[1],64%
same,Population Normal (%),[1],92%
same,Population Pyknosed Nuclei (%),[1],10%
same,Population Tubulin-Different-Phenotype (%),[1],37%
same,Total Cell Count,[1],401
same,Population Apoptotic (%),[2],51%
same,Population Fragmented Nuclei (%),[2],7%
same,Population Healthy Nuclei (%),[2],78%
same,Population Hoechst High Intensity Objects (%),[2],5%
same,Population Mitochondria Different-Phenotype (%),[2],62%
same,Population Mitotic Cells (%),[2],48%
same,Population Normal (%),[2],94%
same,Population Pyknosed Nuclei (%),[2],13%
same,Population Tubulin-Different-Phenotype (%),[2],19%
same,Total Cell Count,[2],395
same,Population Apoptotic (%),[3],63%
same,Population Fragmented Nuclei (%),[3],6%
same,Population Healthy Nuclei (%),[3],68%
same,Population Hoechst High Intensity Objects (%),[3],11%
same,Population Membrane Permeable-Phenotype (%),[3],0%
same,Population Mitochondria Different-Phenotype (%),[3],85%
same,Population Mitotic Cells (%),[3],36%
same,Population Normal (%),[3],88%
same,Population Pyknosed Nuclei (%),[3],25%
same,Population Tubulin-Different-Phenotype (%),[3],65%
same,Total Cell Count,[3],319
same,Population Apoptotic (%),[4],56%
same,Population Fragmented Nuclei (%),[4],4%
same,Population Healthy Nuclei (%),[4],78%
same,Population Hoechst High Intensity Objects (%),[4],12%
same,Population Mitochondria Different-Phenotype (%),[4],86%
same,Population Mitotic Cells (%),[4],43%
same,Population Normal (%),[4],87%
same,Population Pyknosed Nuclei (%),[4],17%
same,Population Tubulin-Different-Phenotype (%),[4],48%
same,Total Cell Count,[4],293
same,Population Apoptotic (%),[5],44%
same,Population Fragmented Nuclei (%),[5],10%
same,Population Healthy Nuclei (%),[5],76%
same,Population Hoechst High Intensity Objects (%),[5],4%
same,Population Membrane Permeable-Phenotype (%),[5],0%
same,Population Mitochondria Different-Phenotype (%),[5],36%
same,Population Mitotic Cells (%),[5],55%
same,Population Normal (%),[5],95%
same,Population Pyknosed Nuclei (%),[5],13%
same,Population Tubulin-Different-Phenotype (%),[5],23%
same,Total Cell Count,[5],529
same,Population Apoptotic (%),[6],34%
same,Population Fragmented Nuclei (%),[6],7%
same,Population Healthy Nuclei (%),[6],78%
same,Population Hoechst High Intensity Objects (%),[6],5%
same,Population Mitochondria Different-Phenotype (%),[6],50%
same,Population Mitotic Cells (%),[6],65%
same,Population Normal (%),[6],94%
same,Population Tubulin-Different-Phenotype (%),[6],19%
same,Total Cell Count,[6],542
same,Population Apoptotic (%),[7],69%
same,Population Fragmented Nuclei (%),[7],11%
same,Population Healthy Nuclei (%),[7],72%
same,Population Hoechst High Intensity Objects (%),[7],5%
same,Population Membrane Permeable-Phenotype (%),[7],0%
same,Population Mitochondria Different-Phenotype (%),[7],73%
same,Population Mitotic Cells (%),[7],30%
same,Population Normal (%),[7],94%
same,Population Pyknosed Nuclei (%),[7],15%
same,Population Tubulin-Different-Phenotype (%),[7],50%
same,Total Cell Count,[7],448
same,Population Apoptotic (%),[8],41%
same,Population Fragmented Nuclei (%),[8],10%
same,Population Healthy Nuclei (%),[8],77%
same,Population Hoechst High Intensity Objects (%),[8],7%
same,Population Mitochondria Different-Phenotype (%),[8],78%
same,Population Mitotic Cells (%),[8],58%
same,Population Normal (%),[8],92%
same,Population Pyknosed Nuclei (%),[8],11%
same,Population Tubulin-Different-Phenotype (%),[8],45%
same,Total Cell Count,[8],389
same,Population Apoptotic (%),[9],28%
same,Population Fragmented Nuclei (%),[9],12%
same,Population Healthy Nuclei (%),[9],79%
same,Population Hoechst High Intensity Objects (%),[9],2%
same,Population Membrane Permeable-Phenotype (%),[9],0%
same,Population Mitochondria Different-Phenotype (%),[9],25%
same,Population Mitotic Cells (%),[9],71%
same,Population Normal (%),[9],97%
same,Population Pyknosed Nuclei (%),[9],8%
same,Population Tubulin-Different-Phenotype (%),[9],15%
same,Total Cell Count,[9],842
same,Population Apoptotic (%),[10],32%
same,Population Fragmented Nuclei (%),[10],11%
same,Population Healthy Nuclei (%),[10],83%
same,Population Hoechst High Intensity Objects (%),[10],5%
same,Population Mitochondria Different-Phenotype (%),[10],24%
same,Population Mitotic Cells (%),[10],67%
same,Population Normal (%),[10],94%
same,Population Pyknosed Nuclei (%),[10],5%
same,Population Tubulin-Different-Phenotype (%),[10],10%
same,Total Cell Count,[10],829
same,Population Apoptotic (%),[11],54%
same,Population Fragmented Nuclei (%),[11],14%
same,Population Healthy Nuclei (%),[11],72%
same,Population Hoechst High Intensity Objects (%),[11],4%
same,Population Membrane Permeable-Phenotype (%),[11],0%
same,Population Mitochondria Different-Phenotype (%),[11],59%
same,Population Mitotic Cells (%),[11],45%
same,Population Normal (%),[11],95%
same,Population Pyknosed Nuclei (%),[11],13%
same,Population Tubulin-Different-Phenotype (%),[11],32%
same,Total Cell Count,[11],517
same,Population Apoptotic (%),[12],50%
same,Population Fragmented Nuclei (%),[12],12%
same,Population Healthy Nuclei (%),[12],80%
same,Population Hoechst High Intensity Objects (%),[12],3%
same,Population Mitochondria Different-Phenotype (%),[12],56%
same,Population Mitotic Cells (%),[12],50%
same,Population Normal (%),[12],96%
same,Population Pyknosed Nuclei (%),[12],6%
same,Population Tubulin-Different-Phenotype (%),[12],26%
same,Total Cell Count,[12],607
